≈ marks a conversion by molar mass, not a printed value. Calls of active or inactive are those of the source. No cut-off for these calls is given here.
Assays:
Proteus vulgaris = assay: […] activity against Proteus vulgaris ATCC 3851 at 200 ug/mL; type: functional, organism-based
Salmonella typhimurium = assay: Antibacterial activity against Salmonella Typhimurium ATCC 14028 at 200 ug/mL; type: functional, organism-based; settings: Salmonella enterica subsp. enterica serovar Typhimurium
Trichophyton rubrum = assay: Antifungal activity against Trichophyton rubrum IFO 6204 at 200 ug/mL; type: functional, organism-based
Bacillus subtilis = assay: Antibacterial activity against Bacillus subtilis ATCC 6633 at 200 ug/mL; type: functional, organism-based
[1] = tested on: Trichophyton mentagrophytes; assay: Antifungal activity against Trichophyton mentagrophytes IFO 40996 at 200 ug/mL; type: functional, organism-based
Escherichia coli = assay: Antibacterial activity against Escherichia coli ATCC 11775 at 200 ug/mL; type: functional, organism-based
Staphylococcus aureus = assay: Antibacterial activity against Staphylococcus aureus ATCC 6538 at 200 ug/mL; type: functional, organism-based
Candida albicans = assay: Antifungal activity against Candida albicans ATCC 10231 at 200 ug/mL; type: functional, organism-based
Klebsiella pneumoniae = assay: Antibacterial activity against Klebsiella pneumoniae ATCC 10031 at 200 ug/mL; type: functional, organism-based
Micrococcus luteus = assay: Antibacterial activity against Micrococcus luteus ATCC 10240 at 200 ug/mL; type: functional, organism-based
[2] = Inhibition of Staphylococcus aureus sortase B
Method in brief: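 Recombinant sortase B enzyme; inhibition given as EC50 in µg/mL.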

Row | EC50 [2] | Compound | Activity (Proteus vulgaris) | Activity (Salmonella typhimurium) | Activity (Trichophyton rubrum) | Activity (Bacillus subtilis) | Activity [1] | Activity (Escherichia coli) | Activity (Staphylococcus aureus) | Activity (Candida albicans) | Activity (Klebsiella pneumoniae) | Activity (Micrococcus luteus)
1 | 88.3 µg/mL (≈ 151 µM) | O=C1CCC(=O)NCCCCCN(O)C(=O)CCC(=O)NCCCCCN(O)C(=O)CCC(=O)NCCCCCN1 [DEHYDROXYNOCARDAMINE] | inactive | inactive | inactive | inactive | inactive | inactive | inactive | inactive | inactive | inactive
2 | 126.4 µg/mL (≈ 215 µM) | O=C1CCC(=O)N(O)CCCCCNC(=O)CCC(=O)N(O)CCCCNC(=O)CCC(=O)N(O)CCCCCN1 [DESMETHYLENYLNOCARDAMINE] | inactive | inactive | inactive | inactive | inactive | inactive | inactive | inactive | inactive | inactive
3 | > 200 µg/mL | O=C1CCC(=O)N(O)CCCCCNC(=O)CCC(=O)N(O)CCCCCNC(=O)CCC(=O)N(O)CCCCCN1 [NOCARDAMINE] | inactive | inactive | inactive | inactive | inactive | inactive | inactive | inactive | inactive | inactive

Reference: ChEMBL document CHEMBL1158747, “Cyclic peptides of the nocardamine class from a marine-derived bacterium of the genus Streptomyces” (J Nat Prod, 2005)
